Reference: ChEMBL document CHEMBL5696442, “Discovery of type II inhibitors of TGFβ-activated kinase 1 (TAK1) and mitogen-activated protein kinase kinase kinase kinase 2 (MAP4K2)” (J Med Chem, 2015)

Tests used:
Format in all cases: cell-based
[1] = molecular target: Interferon-induced, double-stranded RNA-activated protein kinase (Homo sapiens) (UniProt P19525); experiment: Inhibition of PKR Lys2 labeling site in human A-375 cells at 0.5 uM by KiNativ Profiling analysis relative to control
[2] = molecular target: RAC-beta serine/threonine-protein kinase (Homo sapiens) (UniProt P31751); experiment: Inhibition of AKT2 ATP Loop labeling site in human A-375 cells at 0.05 uM by KiNativ Profiling analysis relative to control
RAC-beta serine/threonine-protein kinase (Homo sapiens), sequence (P31751 whole entry): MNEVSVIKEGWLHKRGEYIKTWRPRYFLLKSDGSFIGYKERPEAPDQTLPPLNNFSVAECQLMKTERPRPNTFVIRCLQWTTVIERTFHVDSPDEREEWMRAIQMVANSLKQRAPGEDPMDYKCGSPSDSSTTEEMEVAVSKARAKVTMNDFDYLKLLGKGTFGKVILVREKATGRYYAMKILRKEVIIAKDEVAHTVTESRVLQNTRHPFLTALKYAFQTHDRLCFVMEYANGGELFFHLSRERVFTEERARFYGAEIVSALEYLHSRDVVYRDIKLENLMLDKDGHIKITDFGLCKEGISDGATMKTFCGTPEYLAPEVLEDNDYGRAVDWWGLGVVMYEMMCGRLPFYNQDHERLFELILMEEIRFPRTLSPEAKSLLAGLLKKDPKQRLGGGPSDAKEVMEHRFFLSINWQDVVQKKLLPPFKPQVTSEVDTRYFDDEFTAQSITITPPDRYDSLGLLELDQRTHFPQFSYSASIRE

[3] = molecular target: T1, Serine/threonine-protein kinase TBK1 (Homo sapiens) (UniProt Q9UHD2); experiment: Inhibition of TBK1 Lys2 labeling site in human A-375 cells at 0.5 uM by KiNativ Profiling analysis relative to control
T1 sequence (whole entry): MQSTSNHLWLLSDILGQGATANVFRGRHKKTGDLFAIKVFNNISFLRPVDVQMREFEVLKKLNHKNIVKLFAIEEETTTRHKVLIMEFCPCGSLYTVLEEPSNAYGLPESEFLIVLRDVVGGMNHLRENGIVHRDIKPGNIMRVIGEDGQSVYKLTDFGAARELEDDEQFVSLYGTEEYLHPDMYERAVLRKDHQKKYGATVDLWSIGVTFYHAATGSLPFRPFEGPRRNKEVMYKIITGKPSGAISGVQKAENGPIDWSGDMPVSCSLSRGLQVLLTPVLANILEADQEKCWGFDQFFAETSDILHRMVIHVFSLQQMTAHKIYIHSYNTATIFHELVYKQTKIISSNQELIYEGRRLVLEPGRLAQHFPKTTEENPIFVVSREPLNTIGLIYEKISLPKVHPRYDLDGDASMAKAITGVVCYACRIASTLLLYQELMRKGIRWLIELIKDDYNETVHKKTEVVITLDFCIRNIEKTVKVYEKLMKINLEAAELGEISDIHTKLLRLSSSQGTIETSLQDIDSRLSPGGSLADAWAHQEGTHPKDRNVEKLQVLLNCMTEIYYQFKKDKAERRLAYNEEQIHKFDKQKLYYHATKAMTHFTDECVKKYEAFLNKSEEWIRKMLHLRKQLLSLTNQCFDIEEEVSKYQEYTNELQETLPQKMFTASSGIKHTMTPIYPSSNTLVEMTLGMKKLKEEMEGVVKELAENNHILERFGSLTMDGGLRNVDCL

[4] = molecular target: Dual specificity mitogen-activated protein kinase kinase 2 (Homo sapiens) (UniProt P36507); experiment: Inhibition of MAP2K2 Lys2 labeling site in human A-375 cells at 0.05 uM by KiNativ Profiling analysis relative to control
Dual specificity mitogen-activated protein kinase kinase 2 (Homo sapiens), sequence (P36507 whole entry): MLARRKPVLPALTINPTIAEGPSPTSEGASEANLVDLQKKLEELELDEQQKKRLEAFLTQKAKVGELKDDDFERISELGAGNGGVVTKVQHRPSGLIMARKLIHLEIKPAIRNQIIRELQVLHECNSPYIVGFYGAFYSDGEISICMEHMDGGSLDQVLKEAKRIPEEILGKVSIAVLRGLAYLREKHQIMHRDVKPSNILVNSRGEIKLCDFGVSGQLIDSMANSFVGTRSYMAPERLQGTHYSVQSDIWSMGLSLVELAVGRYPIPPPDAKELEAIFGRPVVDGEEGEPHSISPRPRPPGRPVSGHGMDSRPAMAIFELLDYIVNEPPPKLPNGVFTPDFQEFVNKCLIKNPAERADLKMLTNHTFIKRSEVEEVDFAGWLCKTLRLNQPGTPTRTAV

[5] = molecular target: MAP/microtubule affinity-regulating kinase 3 (Homo sapiens) (UniProt P27448); experiment: Inhibition of MARK3 Lys1 labeling site in human A-375 cells at 5 uM by KiNativ Profiling analysis relative to control
MAP/microtubule affinity-regulating kinase 3 (Homo sapiens), sequence (P27448 whole entry, looked up): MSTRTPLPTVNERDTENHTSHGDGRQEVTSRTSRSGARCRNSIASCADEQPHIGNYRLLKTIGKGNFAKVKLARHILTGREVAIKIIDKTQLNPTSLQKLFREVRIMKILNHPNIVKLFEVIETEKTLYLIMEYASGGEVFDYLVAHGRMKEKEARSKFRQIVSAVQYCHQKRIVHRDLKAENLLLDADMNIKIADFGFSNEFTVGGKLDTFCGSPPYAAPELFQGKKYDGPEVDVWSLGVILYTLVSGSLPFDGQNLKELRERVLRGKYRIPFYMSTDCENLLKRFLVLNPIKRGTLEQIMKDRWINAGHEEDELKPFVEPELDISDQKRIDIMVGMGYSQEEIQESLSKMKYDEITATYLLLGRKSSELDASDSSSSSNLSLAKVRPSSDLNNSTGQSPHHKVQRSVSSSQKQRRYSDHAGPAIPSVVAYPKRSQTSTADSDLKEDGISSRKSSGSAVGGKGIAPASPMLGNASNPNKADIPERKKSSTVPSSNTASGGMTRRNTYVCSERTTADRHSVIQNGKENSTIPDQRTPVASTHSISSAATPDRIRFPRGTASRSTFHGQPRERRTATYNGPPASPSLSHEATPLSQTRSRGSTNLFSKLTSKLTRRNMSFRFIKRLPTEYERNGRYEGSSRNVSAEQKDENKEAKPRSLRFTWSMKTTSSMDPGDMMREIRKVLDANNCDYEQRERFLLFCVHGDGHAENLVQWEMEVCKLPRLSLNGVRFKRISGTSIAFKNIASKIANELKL

[6] = molecular target: Dual specificity mitogen-activated protein kinase kinase 1 (Homo sapiens) (UniProt Q02750); experiment: Inhibition of MAP2K1 Lys2 labeling site harbouring DVKPSNILVNSR in human A-375 cells at 0.05 uM by KiNativ Profiling analysis relative to control
Dual specificity mitogen-activated protein kinase kinase 1 (Homo sapiens), sequence (Q02750 whole entry): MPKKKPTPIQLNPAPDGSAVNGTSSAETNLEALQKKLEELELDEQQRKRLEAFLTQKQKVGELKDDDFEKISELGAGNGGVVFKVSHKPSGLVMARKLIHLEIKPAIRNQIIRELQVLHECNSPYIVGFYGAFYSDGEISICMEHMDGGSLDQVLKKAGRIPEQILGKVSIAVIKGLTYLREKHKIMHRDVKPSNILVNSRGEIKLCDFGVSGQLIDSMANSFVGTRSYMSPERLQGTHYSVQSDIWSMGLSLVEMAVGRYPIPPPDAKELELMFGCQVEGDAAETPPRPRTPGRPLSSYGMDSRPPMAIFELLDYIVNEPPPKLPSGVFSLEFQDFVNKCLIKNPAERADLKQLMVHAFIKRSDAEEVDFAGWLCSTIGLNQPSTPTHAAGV

[7] = molecular target: T2, Acylglycerol kinase, mitochondrial (Homo sapiens) (UniProt Q53H12); experiment: Inhibition of AGK ATP labeling site in human A-375 cells at 0.5 uM by KiNativ Profiling analysis relative to control
T2 sequence (whole entry): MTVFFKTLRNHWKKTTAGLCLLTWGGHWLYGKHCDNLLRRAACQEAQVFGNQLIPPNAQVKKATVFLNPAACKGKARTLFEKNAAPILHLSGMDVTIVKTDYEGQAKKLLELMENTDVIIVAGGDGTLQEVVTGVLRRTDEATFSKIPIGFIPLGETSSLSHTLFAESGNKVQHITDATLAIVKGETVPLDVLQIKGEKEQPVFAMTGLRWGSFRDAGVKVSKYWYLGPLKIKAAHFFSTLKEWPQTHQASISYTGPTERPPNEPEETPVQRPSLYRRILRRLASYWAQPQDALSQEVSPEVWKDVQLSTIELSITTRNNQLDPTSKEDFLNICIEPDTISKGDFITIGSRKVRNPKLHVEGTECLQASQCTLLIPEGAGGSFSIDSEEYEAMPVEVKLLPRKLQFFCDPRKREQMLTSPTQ
Procedure, shortened: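 Live A375 melanoma cells were treated with compound at 5 or 0.5 μM, then lysed. The lysates were labeled with a lysine-reactive ATP or ADP-biotin probe. Kinase protection from probe labeling was measured by KiNativ.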

[8] = molecular target: Tyrosine-protein kinase ABL1 (Homo sapiens, UniProt P00519); experiment: Inhibition of ABL ACT labeling site in human A-375 cells at 5 uM by KiNativ Profiling analysis relative to control
Tyrosine-protein kinase ABL1, sequence (P00519 whole entry): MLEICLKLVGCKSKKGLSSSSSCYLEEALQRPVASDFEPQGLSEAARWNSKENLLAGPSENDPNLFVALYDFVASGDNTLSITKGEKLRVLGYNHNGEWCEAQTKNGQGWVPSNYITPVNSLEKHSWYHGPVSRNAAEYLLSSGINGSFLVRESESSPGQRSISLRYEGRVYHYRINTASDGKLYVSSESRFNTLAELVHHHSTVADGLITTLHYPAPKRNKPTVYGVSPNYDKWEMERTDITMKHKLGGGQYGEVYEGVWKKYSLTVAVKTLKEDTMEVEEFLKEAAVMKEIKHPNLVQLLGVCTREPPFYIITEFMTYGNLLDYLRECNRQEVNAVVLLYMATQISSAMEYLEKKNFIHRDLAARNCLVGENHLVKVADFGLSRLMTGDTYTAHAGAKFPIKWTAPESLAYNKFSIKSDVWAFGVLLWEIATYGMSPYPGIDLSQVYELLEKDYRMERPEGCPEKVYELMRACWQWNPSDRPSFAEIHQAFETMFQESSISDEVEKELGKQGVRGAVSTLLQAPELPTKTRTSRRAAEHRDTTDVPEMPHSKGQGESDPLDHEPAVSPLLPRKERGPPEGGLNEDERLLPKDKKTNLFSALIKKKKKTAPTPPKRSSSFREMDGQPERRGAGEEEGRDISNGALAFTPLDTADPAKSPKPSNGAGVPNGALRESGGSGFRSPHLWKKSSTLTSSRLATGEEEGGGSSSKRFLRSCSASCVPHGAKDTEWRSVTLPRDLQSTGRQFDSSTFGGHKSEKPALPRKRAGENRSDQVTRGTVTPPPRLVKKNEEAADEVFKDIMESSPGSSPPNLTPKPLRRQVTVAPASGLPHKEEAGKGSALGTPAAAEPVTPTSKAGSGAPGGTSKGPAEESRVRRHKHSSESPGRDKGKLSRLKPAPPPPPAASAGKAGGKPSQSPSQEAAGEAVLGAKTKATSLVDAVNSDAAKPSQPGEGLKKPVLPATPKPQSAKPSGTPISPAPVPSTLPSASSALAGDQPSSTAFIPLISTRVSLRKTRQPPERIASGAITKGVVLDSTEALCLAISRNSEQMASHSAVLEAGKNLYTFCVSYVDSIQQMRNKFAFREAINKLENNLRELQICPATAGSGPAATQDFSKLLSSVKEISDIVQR
Procedure, shortened: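 Intact A375 melanoma cells were treated with compound at 5 or 0.5 μM, then lysed. Lysate kinases were labeled with a lysine-reactive ATP or ADP-biotin probe (KiNativ). Inhibition is read as protection of each kinase labeling site from probe labeling.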

[9] = molecular target: Cyclin-dependent kinase 18 (Homo sapiens) (UniProt Q07002); experiment: Inhibition of PCTAIRE3 Lys1 labeling site harbouringSKLTENLVALKEIR in human A-375 cells at 0.05 uM by KiNativ Profiling analysis relative to control
Cyclin-dependent kinase 18 (Homo sapiens), sequence (Q07002 whole entry): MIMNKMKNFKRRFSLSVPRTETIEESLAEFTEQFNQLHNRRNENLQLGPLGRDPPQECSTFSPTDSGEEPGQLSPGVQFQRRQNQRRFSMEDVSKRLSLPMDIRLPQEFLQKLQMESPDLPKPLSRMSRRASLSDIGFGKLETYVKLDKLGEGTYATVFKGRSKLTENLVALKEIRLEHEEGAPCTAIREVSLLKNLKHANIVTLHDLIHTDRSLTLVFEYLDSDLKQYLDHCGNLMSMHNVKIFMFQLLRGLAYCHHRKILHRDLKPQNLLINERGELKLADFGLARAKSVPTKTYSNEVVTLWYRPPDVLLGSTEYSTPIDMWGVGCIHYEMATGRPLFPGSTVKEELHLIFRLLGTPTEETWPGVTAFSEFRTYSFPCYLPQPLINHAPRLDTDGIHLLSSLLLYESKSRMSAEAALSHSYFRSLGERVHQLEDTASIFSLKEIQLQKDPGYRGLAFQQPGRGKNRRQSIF

Interferon-induced, double-stranded RNA-activated protein kinase (Homo sapiens), sequence (P19525 whole entry): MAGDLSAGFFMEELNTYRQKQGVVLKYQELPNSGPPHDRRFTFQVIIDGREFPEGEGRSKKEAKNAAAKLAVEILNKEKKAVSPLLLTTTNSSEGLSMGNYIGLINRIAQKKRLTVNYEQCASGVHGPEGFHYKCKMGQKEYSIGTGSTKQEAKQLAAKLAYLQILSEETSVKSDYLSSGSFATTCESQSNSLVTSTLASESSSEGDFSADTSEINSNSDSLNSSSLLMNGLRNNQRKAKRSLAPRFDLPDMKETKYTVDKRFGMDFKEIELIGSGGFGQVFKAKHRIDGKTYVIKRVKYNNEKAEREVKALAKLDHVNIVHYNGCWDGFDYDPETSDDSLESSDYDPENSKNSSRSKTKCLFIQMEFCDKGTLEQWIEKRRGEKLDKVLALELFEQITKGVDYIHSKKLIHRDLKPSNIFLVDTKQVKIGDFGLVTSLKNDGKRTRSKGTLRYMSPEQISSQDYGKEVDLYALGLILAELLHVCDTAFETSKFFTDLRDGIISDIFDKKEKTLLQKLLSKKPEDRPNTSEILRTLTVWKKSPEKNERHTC

| Structure (SMILES) | inhibition [1] [%] | inhibition [2] [%] | inhibition [3] [%] | inhibition [4] [%] | inhibition [5] [%] | inhibition [6] [%] | inhibition [7] [%] | inhibition [8] [%] | inhibition [9] [%] |
| --- | --- | --- | --- | --- | --- | --- | --- | --- | --- |
| CCN1CCN(Cc2ccc(NC(=O)c3ccc(C)c(Oc4ccnc5[nH]ccc45)c3)cc2C(F)(F)F)CC1 | -5.5 | -3.9 | 35.7 | 6.1 | 4.9 | 6.1 | -0.1 | > 98 | 2.5 |
| CCN1CCN(Cc2ccc(NC(=O)c3ccc(C)c(/C=C/c4cnc5[nH]ccc5c4OC)c3)cc2C(F)(F)F)CC1 | -9.6 | 20.9 | 16.9 | -8.3 | 13.3 | -8.3 | 7 | > 98 | 8.5 |
